Results taken from ChEMBL document CHEMBL1921780, “Novel 3-nitro-1H-1,2,4-triazole-based aliphatic and aromatic amines as anti-chagasic agents” (J Med Chem, 2011).

Key:
Trypanosoma cruzi [1] = assay: Antitrypanosomal activity against amastigote form of Trypanosoma cruzi Tulahuen C4 infected in rat L6 cells after 72 hrs by alamar blue assay; conditions: Tulahuen C4, L6, 72 h
Trypanosoma cruzi [2] = assay: Ratio of benznidazole IC50 to compound IC50 for Trypanosoma cruzi Tulahuen C4 infected in rat L6 cells after 72 hrs by alamar blue assay; type: functional
[3] = Selectivity index, ratio of IC50 for rat L6 cells to IC50 for Trypanosoma brucei rhodesiense STIB 900; type: toxicity, cell-based; conditions: L6 cells versus Trypanosoma brucei rhodesiense STIB 900, read-out: Ratio IC50
Outline: (§1)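 Selectivity index is the L6 myoblast IC50 divided by the IC50 for each parasite. L. donovani was tested as axenic amastigotes. Both IC50s came from 96-well dose-response screens fitted by linear regression of sigmoidal curves.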

[4] = test system: Trypanosoma brucei brucei; assay: Ratio of IC50 for blood-stream Trypanosoma brucei brucei expressing type 1 nitroreductase in the absence of tetracycline to IC50 for tetracycline-induced blood-stream Trypanosoma brucei brucei overexpressing type 1 nitroreductase; type: functional
Outline: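 Each culture seeded at 1 × 10^3 per ml, given compound for 3 days at 37 °C, then Alamar blue added for 16 h. IC50 taken from cell density, and the ratio is uninduced over induced.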

[5] = test system: Trypanosoma brucei brucei; assay: Antitrypanosomal activity against blood-stream Trypanosoma brucei brucei after 3 days by alamar blue assay; type: functional, organism-based; conditions: 72 h
Outline: (§2)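 Bloodstream-form parasites seeded at 1 × 10^3 per ml in growth medium with a range of nitrotriazole or nifurtimox concentrations, no tetracycline. Incubated 3 days at 37 °C, then Alamar blue added for a further 16 h. IC50 taken from culture cell density.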

[6] = Dissociation constant, pKa of the compound; type: physicochemical
L6 = assay: Cytotoxicity against rat L6 cells after 72 hrs by alamar blue assay; type: cell-based; conditions: L6, 72 h
Outline: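 Run in 96-well plates with a compound dose series. T. cruzi was tested as amastigotes inside infected L6 rat skeletal myoblasts. Uninfected L6 cells were used for cytotoxicity. IC50 was obtained by linear regression from sigmoidal dose–inhibition curves.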

[7] = Selectivity index, ratio of IC50 for rat L6 cells to IC50 for Leishmania donovani MHOM-ET-67/L82; type: toxicity, cell-based; conditions: L6 cells versus Leishmania donovani MHOM-ET-67/L82, read-out: Ratio IC50
Outline: as §1

[8] = test system: Trypanosoma brucei rhodesiense; assay: Antitrypanosomal activity against blood stream form of Trypanosoma brucei rhodesiense STIB 900 […] after 72 hrs by alamar blue assay; type: functional, organism-based; conditions: STIB 900, 72 h
[9] = test system: Trypanosoma brucei brucei; assay: Antitrypanosomal activity against blood-stream Trypanosoma brucei brucei expressing type 1 nitroreductase after 3 days by alamar blue assay in absence of tetracycline; type: functional, organism-based; conditions: 72 h
Outline: as §2

Trypanosoma cruzi [10] = assay: Antitrypanosomal activity against amastigotes of Trypanosoma cruzi Tulahuen C4 infected in rat L6 cells after 72 hrs by alamar blue assay; conditions: Tulahuen C4, L6, 72 h
[11] = Selectivity index, ratio of IC50 for rat L6 cells to IC50 for Trypanosoma cruzi Tulahuen C4; type: toxicity, cell-based; conditions: L6 cells versus Trypanosoma cruzi Tulahuen C4, read-out: Ratio IC50
Outline: as §1

Leishmania donovani = assay: Antileishmanial activity against Leishmania donovani MHOM-ET-67/L82 axenic amastigotes after 72 hrs by alamar blue assay; conditions: MHOM-ET-67/L82, 72 h
[12] = test system: Trypanosoma brucei brucei; assay: Antitrypanosomal activity against tetracycline-induced blood-stream Trypanosoma brucei brucei overexpressing type 1 nitroreductase after 3 days by alamar blue assay; type: functional, organism-based; conditions: 72 h
Outline: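 Bloodstream-form parasites carrying inducible TbNTR, with expression induced by tetracycline (1 μg/mL). Seeded at 1 × 10^3 per ml with a range of nitrotriazole or nifurtimox concentrations. Incubated 3 days at 37 °C, then Alamar blue added for 16 h. IC50 taken from cell density.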

Salmonella typhimurium = assay: Induction of mutagenesis in Salmonella Typhimurium by Ames test; type: toxicity, organism-based; conditions: salmonella enterica subsp. enterica serovar typhimurium

Compound	IC50 (Trypanosoma cruzi [1]) [nM]	Ratio IC50 (Trypanosoma cruzi [2])	selectivity ratio [3]	Ratio IC50 [4]	IC50 [5] [nM]	pKa [6]	IC50 (L6) [nM]	selectivity ratio [7]	IC50 [8] [nM]	IC50 [9] [nM]	IC50 (Trypanosoma cruzi [10]) [nM]	selectivity ratio [11]	IC50 (Leishmania donovani) [nM]	IC50 [12] [nM]	Activity (Salmonella typhimurium)
O=C(Cn1ccnc1[N+](=O)[O-])NCc1ccccc1 [BENZNIDAZOLE]	1350	1													
Cl.Cl.O=[N+]([O-])c1ncn(CCCN2CCN(c3ccc(C(F)(F)F)cc3)CC2)n1		33.8	10	13	2300	7.85	52800	2	5330	2630	40	1320	25900	210	
Cl.O=[N+]([O-])c1nccn1CCCNc1nc(-c2ccccc2)nc2ccccc12		0.7	22	8	7470	5.06	87800	9	3920	7580	1970	45	10100	950	
Cl.O=[N+]([O-])c1ncn(CCCCNc2ccnc3cc(Cl)ccc23)n1		9.6	708	4	170	7.31	137000	2	193	440	140	976	64500	100	
Cl.O=[N+]([O-])c1ncn(CCCNc2ccnc3cccnc23)n1		1.3	60		> 10000	6.81	133000	1	2220		1030	129	182000		
CC1CS(=O)(=O)CCN1/N=C/c1ccc([N+](=O)[O-])o1 (stereo unspecified) [NIFURTIMOX]				13						1710				130	
Cl.O=[N+]([O-])c1ncn(CCCNCc2ccc(C(F)(F)F)cc2)n1		4.2	34			9.65	122000	1	3610		320	383	159000		
Cl.Cl.O=[N+]([O-])c1ncn(CCCN2CCN(Cc3ccc(C(F)(F)F)cc3)CC2)n1		4	> 140		> 10000	8.33	> 191000	> 3	1380		340	> 562	58200		
Cl.Cl.O=[N+]([O-])c1ncn(CCCCN2CCN(Cc3ccc(C(F)(F)F)cc3)CC2)n1		3.3	99		> 10000	8.52	118000	3	1200		412	287	44400		
Cl.O=[N+]([O-])c1ncn(CCCN(Cc2ccc3ccc(Cl)cc3n2)Cc2ccc3ccc(Cl)cc3n2)n1		3.8	78			6.87	71600	7	917		358	200	9580		
Cl.O=[N+]([O-])c1ncn(CCCNCc2ccc3ccc(Cl)cc3n2)n1		4.3	136			8.76	143000	2	1050		311	460	63800		
Cl.O=[N+]([O-])c1ncn(CCCNc2c3ccccc3nc3ccccc23)n1		9.6	34			9.2	20500	1	611		140	147	35400		
Cl.O=[N+]([O-])c1ncn(CCCNc2ccnc3cc(Cl)ccc23)n1		2.2	463			7.31	143000	3	309		607	236	45800		Non-toxic
Cl.O=[N+]([O-])c1ncn(CCCN(Cc2ccc(C(F)(F)F)cc2)Cc2ccc(C(F)(F)F)cc2)n1		9.3	339	2	210	8.79	91900	264	271	200	145	634	348	100	
Cl.O=[N+]([O-])c1ncn(CCCNCc2cc(C(F)(F)F)cc(C(F)(F)F)c2)n1		8	18	14	7830	9.44	138000	12	7840	11100	169	816	11100	760	Non-toxic
Cl.O=[N+]([O-])c1ncn(CCCNc2nc(-c3ccccc3)nc3ccccc23)n1		0.9	68	64	2630	5.06	97000	10	1420	4480	1480	66	9480	70	Non-toxic
